Structures are written as SMILES.

Series [1] can be described thus: AUC (0 to 8 hrs) in Sprague-Dawley rat plasma at 5 mg/kg, po by UHPLC-MS analysis. The format is ADME, organism-based. Details: time < 8 hr, dose 5 mg/kg, route oral. The method, boiled down: (§1)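 Male Sprague Dawley rats (8 weeks old at delivery), single oral dose of 5 mg/kg, formulation at pH 3. Three rats per time point (30 min, 2, 4, 8 h) under isoflurane; heart-puncture blood into lithium-heparin, then brain collected. Plasma and tissue stored at −80 °C. Samples precipitated with acetonitrile containing diazepam internal standard, then LC–MS.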

A short description of series [2]: AUC (0 to 8 hrs) in Sprague-Dawley rat brain at 5 mg/kg, po by UHPLC-MS analysis. Particulars: in vivo. On the set-up: time < 8 hr, dose 5 mg/kg, route oral. In kind it is ADME, organism-based. The method, boiled down:
as §1

A short description of series [3]: Stability in human hepatocytes assessed as parent compound remaining at 5 uM after 3 hrs by LC-MS analysis. Particulars: read-out: Stability. In kind it is ADME, cell-based, Hepatocyte. The method, boiled down: (§2)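 Cryopreserved hepatocytes in suspension (200 000 cells/well) in Williams medium E with 2 mM L-glutamine and 25 mM HEPES. Test item at a final 5 μM (0.5% DMSO). Sampled at 0, 15, 60, 90 and 180 min. Precipitated with ACN, then LC–MS. Controls: 7-ethoxycoumarin and hepatocyte-free medium; n = 2.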

The target of a further series is T1, CYP1A1 (Homo sapiens, UniProt P04798).
T1 sequence (P04798 whole entry): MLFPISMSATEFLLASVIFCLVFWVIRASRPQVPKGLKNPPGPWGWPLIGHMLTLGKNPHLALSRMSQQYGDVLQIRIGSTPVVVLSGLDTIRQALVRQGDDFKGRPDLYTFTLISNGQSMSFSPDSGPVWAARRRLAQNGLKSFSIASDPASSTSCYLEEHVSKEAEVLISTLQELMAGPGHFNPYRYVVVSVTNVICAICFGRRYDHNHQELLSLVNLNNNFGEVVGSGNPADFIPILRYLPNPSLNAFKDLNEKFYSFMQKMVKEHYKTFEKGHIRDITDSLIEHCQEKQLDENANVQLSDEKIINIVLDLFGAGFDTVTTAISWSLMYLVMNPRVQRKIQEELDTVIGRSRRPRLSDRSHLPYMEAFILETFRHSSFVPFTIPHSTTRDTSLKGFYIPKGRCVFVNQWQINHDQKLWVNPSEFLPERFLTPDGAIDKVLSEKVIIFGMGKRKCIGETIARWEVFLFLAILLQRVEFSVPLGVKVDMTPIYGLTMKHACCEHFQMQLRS
Kind of series: Drug metabolism assessed as recombinant human CYP1A1-mediated compound hydrolysis by measuring parent compound remaining incubated for 60 mins by LC-HRMS analysis. In kind it is ADME. Particulars: read-out: Stability. The method in brief:
(§3)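 Human recombinant CYP1A1 or CYP1A2 Supersomes (25 pmol/mL) incubated with compound at 1 μM (0.25% DMSO) plus NADP+-regenerating cofactors at 37 °C for 60 min. Reaction stopped with ACN containing internal standard. Parent and metabolites expressed as percentage of total peak areas.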

Series [4] can be described thus: Stability in Sprague-Dawley rat hepatocytes assessed as parent compound remaining at 5 uM after 3 hrs by LC-MS analysis. The format is ADME, cell-based, Hepatocyte. Particulars: read-out: Stability. The method in brief:
as §2

A short description of series [5]: Stability in CD-1 mouse hepatocytes assessed as parent compound remaining at 5 uM after 3 hrs by LC-MS analysis. In kind it is ADME, cell-based, Hepatocyte. Particulars: read-out: Stability. The method in brief:
as §2

Series [6] is described as follows: Stability in Beagle dog hepatocytes assessed as parent compound remaining at 5 uM after 3 hrs by LC-MS analysis. In kind it is ADME, cell-based, Canis lupus familiaris, Hepatocyte. Particulars: read-out: Stability. The method, boiled down:
as §2

A further series addresses T2, CYP1A2 (Homo sapiens, UniProt P05177).
T2 sequence (P05177 whole entry): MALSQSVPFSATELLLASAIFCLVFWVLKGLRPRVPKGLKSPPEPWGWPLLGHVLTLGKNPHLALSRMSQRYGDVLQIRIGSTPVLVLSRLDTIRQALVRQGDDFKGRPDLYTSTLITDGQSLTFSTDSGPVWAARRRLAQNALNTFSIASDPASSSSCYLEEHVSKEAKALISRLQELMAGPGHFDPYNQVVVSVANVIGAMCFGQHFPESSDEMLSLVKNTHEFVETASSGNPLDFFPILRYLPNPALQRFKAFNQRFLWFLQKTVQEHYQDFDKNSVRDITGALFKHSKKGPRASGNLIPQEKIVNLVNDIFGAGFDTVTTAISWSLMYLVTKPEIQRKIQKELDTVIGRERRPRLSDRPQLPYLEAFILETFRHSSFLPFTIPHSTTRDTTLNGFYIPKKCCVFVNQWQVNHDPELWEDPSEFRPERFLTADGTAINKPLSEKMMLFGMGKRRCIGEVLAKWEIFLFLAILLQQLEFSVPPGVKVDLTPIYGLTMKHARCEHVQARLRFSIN
Kind of series: Drug metabolism assessed as recombinant human CYP1A2-mediated compound hydrolysis by measuring parent compound remaining incubated for 60 mins by LC-HRMS analysis. The format is ADME. Particulars: read-out: Stability. The method, boiled down:
as §3

Turning to `C[C@@H]1COCCN1c1nc(-c2cnc(N)cn2)nc2c1C[C@@H]1COCCN21`, in series [1], the AUC(0-t) at 8 h amounted to 5730 ng·h/mL. The AUC in series [2] worked out at 104 ng·h/g.

With `C[C@@H]1COCCN1c1nc(-c2cnc(N)nc2)nc2c1C[C@@H]1COCCN21`, the remaining at 3 h, 5 µM was 93.2% in series [3], 93.6% in series [4], 81.2% in series [5] and 93% in series [6]. In addition, the results for the remaining at 1 h on CYP1A1 and at CYP1A2 were 73.3% and 99.7%, respectively.

By AUC(0-t) is commonly meant exposure summed from dosing to a finite time, without extrapolation to infinity. A high value points to high exposure.

For the origin of these results see ChEMBL document CHEMBL4321805, “A Conformational Restriction Strategy for the Identification of a Highly Selective Pyrimido-pyrrolo-oxazine mTOR Inhibitor” (J Med Chem, 2019).
